From ChEMBL document CHEMBL2401625, “Synthesis and evaluation of pharmacological properties of some new xanthone derivatives with piperazine moiety” (Bioorg Med Chem Lett, 2013)
Active and inactive are the calls of the source. The calls are words filed in the database; no cut-off is given here.

How the values were obtained:
Mus musculus [1] = experiment: Neurotoxicity in CF1 mouse assessed as minimal motor impairment at 30 mg/kg, ip after 4 hrs by rotorod test; format: toxicity, organism-based; set-up: dose 30 mg/kg, route intraperitoneal; conditions: in vivo
In short: (§1)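 Rotarod neurotoxicity screen in mice dosed i.p. at 30, 100 or 300 mg/kg, read 0.5 or 4 h after dosing. The animal must stay on a rod rotating at 6 rpm without falling, measured 3 times within 1 min. A fall counts as minimal motor impairment. Result is recorded as impaired animals over animals used.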

Mus musculus [2] = experiment: Neurotoxicity in CF1 mouse assessed as minimal motor impairment at 100 mg/kg, ip after 4 hrs by rotorod test; format: toxicity, organism-based; set-up: dose 100 mg/kg, route intraperitoneal; conditions: in vivo; in short: as §1
Mus musculus [3] = experiment: Neurotoxicity in CF1 mouse assessed as minimal motor impairment at 300 mg/kg, ip after 0.5 hrs by rotorod test; format: toxicity, organism-based; set-up: dose 300 mg/kg, route intraperitoneal; conditions: in vivo; in short: as §1
Mus musculus [4] = experiment: Neurotoxicity in CF1 mouse assessed as minimal motor impairment at 30 mg/kg, ip after 0.5 hrs by rotorod test; format: toxicity, organism-based; set-up: dose 30 mg/kg, route intraperitoneal; conditions: in vivo; in short: as §1
Rattus norvegicus [5] = experiment: Neurotoxicity in Sprague-Dawley rat assessed as minimal motor impairment at 30 mg/kg, po after 1 hr by rotorod test; conditions: in vivo
Rattus norvegicus [6] = experiment: Neurotoxicity in Sprague-Dawley rat assessed as minimal motor impairment at 30 mg/kg, po after 4 hrs by rotorod test; conditions: in vivo
Rattus norvegicus [7] = experiment: Neurotoxicity in Sprague-Dawley rat assessed as minimal motor impairment at 30 mg/kg, po after 2 hrs by rotorod test; conditions: in vivo
Rattus norvegicus [8] = experiment: Neurotoxicity in Sprague-Dawley rat assessed as minimal motor impairment at 30 mg/kg, po after 0.5 hrs by rotorod test; conditions: in vivo
Rattus norvegicus [9] = experiment: Neurotoxicity in Sprague-Dawley rat assessed as minimal motor impairment at 30 mg/kg, po after 0.25 hrs by rotorod test; conditions: in vivo
[10] = target: T1, Adrenergic receptor alpha-1 (Rattus norvegicus, UniProt P15823+P23944+P43140); experiment: Displacement of [3H]prazosin from alpha1-adrenergic receptor in rat cerebral cortex after 30 mins by scintillation counting; format: tissue-based
T1 sequence (P15823 whole entry): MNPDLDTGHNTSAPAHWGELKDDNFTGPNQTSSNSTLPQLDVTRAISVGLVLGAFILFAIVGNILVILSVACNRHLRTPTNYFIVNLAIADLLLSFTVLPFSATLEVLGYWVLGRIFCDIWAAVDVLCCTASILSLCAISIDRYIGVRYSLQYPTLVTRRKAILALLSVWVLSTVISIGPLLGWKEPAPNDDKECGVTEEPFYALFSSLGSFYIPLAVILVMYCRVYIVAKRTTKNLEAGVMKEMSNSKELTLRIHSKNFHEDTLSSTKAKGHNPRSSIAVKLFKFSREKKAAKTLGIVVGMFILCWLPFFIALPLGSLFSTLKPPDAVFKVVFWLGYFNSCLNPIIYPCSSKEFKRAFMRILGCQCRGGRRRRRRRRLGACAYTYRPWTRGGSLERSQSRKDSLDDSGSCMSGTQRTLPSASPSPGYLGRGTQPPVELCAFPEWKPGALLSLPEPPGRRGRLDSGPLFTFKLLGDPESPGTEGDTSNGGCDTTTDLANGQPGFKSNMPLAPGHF
T1 sequence (P23944 whole entry): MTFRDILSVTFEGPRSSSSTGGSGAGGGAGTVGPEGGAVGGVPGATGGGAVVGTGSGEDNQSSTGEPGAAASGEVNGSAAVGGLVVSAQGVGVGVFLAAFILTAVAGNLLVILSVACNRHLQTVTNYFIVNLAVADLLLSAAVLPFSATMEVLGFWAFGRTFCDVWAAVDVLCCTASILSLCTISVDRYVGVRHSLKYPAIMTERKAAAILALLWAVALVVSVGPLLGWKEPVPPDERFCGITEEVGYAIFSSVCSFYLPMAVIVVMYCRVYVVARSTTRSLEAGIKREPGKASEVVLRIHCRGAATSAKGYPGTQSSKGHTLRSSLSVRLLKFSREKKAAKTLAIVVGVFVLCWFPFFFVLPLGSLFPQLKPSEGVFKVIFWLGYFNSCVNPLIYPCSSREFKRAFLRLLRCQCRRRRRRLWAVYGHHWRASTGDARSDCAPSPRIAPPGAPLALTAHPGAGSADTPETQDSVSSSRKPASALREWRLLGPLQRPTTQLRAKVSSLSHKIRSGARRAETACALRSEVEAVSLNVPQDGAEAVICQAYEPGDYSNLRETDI
T1 sequence (P43140 whole entry): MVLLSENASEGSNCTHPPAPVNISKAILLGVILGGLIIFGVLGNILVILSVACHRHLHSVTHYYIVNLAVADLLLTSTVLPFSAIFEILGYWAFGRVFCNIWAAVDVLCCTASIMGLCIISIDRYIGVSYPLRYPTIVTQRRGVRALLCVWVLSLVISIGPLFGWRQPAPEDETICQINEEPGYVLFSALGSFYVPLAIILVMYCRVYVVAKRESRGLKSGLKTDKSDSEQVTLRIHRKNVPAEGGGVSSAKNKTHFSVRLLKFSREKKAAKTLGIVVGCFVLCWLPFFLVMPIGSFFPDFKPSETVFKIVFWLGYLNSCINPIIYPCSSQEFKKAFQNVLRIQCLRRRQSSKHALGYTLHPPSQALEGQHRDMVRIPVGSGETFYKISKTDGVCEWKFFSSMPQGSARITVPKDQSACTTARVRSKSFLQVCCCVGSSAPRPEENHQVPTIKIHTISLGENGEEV
In short: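 Radioligand binding on rat brain tissue membranes, run in 96-well format. [3H]prazosin was used for α1 (n = 2) and [3H]CGP-12177 for β1 (n = 2). Ki was calculated by the Cheng–Prusoff equation.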

[11] = target: 5-hydroxytryptamine receptor 7 (Homo sapiens, UniProt P34969); experiment: Displacement of [3H]5-CT from human 5HT7b receptor expressed in HEK293 cells after 1 hr; format: cell-based
[12] = target: 5-hydroxytryptamine receptor 6 (Homo sapiens, UniProt P50406); experiment: Displacement of [3H]LSD from human 5HT6 receptor expressed in HEK293 cells after 1 hr; format: cell-based
[13] = target: T2, 5-hydroxytryptamine receptor 1A (Homo sapiens, UniProt P08908); experiment: Displacement of [3H]8-OH-DPAT from human 5HT1A receptor expressed in HEK293 cells after 1 hr; format: cell-based
T2 sequence (P08908 whole entry): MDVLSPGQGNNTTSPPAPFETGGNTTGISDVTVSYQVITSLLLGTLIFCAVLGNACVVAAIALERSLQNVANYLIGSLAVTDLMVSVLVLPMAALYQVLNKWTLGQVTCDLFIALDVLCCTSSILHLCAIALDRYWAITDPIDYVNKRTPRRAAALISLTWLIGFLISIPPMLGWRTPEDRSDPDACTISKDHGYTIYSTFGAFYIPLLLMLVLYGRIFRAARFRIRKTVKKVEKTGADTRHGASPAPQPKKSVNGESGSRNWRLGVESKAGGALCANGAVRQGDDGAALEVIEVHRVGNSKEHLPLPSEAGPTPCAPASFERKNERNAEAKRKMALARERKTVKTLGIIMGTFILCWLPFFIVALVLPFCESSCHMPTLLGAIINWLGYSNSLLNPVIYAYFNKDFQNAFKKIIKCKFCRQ

Rattus norvegicus [14] = species on record: Rattus norvegicus; experiment: Displacement of [3H]CGP-12177 from beta1-adrenergic receptor in rat cerebral cortex at 50 uM after 60 mins by scintillation counting; format: tissue-based
[15] = Displacement of [3H]CGP-12177 from beta1-adrenergic receptor in rat cerebral cortex after 60 mins by scintillation counting; format: tissue-based
In short: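 Radioligand binding on rat brain tissue membranes, run in 96-well format. Ki was calculated by the Cheng–Prusoff equation.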

Chain of 5-hydroxytryptamine receptor 7 (P34969 whole entry): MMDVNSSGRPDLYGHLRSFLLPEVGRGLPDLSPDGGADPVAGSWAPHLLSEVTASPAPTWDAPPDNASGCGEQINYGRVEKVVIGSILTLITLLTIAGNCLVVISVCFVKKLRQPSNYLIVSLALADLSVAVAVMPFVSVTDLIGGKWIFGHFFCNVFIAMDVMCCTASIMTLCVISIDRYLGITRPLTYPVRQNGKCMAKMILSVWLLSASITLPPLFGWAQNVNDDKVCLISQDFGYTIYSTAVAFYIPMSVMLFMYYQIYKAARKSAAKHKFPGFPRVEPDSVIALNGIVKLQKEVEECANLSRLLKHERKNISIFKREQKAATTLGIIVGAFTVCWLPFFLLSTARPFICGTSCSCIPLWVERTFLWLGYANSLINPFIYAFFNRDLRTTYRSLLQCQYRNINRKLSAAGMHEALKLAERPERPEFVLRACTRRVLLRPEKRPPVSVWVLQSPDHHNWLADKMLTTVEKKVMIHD
Chain of 5-hydroxytryptamine receptor 6 (P50406 whole entry): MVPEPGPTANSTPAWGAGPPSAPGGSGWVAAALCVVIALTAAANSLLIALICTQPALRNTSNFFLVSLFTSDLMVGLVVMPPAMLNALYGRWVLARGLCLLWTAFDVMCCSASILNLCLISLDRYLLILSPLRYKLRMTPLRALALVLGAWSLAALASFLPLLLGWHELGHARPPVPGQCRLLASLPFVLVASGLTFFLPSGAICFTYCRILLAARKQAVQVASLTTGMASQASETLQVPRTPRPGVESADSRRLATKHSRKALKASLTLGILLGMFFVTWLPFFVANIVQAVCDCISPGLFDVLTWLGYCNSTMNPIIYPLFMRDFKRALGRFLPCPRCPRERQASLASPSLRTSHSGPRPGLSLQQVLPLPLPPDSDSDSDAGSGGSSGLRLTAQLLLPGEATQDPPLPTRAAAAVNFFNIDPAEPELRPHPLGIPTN

| Ki [10] | Ki [11] | Ki [12] | Ki [13] | inhibition (Rattus norvegicus [14]) | Ki [15] | SMILES | Activity (Mus musculus [1]) | Activity (Mus musculus [2]) | Activity (Mus musculus [3]) | Activity (Mus musculus [4]) | Activity (Rattus norvegicus [5]) | Activity (Rattus norvegicus [6]) | Activity (Rattus norvegicus [7]) | Activity (Rattus norvegicus [8]) | Activity (Rattus norvegicus [9]) |
| --- | --- | --- | --- | --- | --- | --- | --- | --- | --- | --- | --- | --- | --- | --- | --- |
|  |  |  |  |  |  | COc1ccc2c(=O)c3cc(CN4CCN(C)CC4)ccc3oc2c1 | Non-toxic | Non-toxic | Toxic | Non-toxic | Non-toxic | Non-toxic | Non-toxic | Non-toxic | Non-toxic |
| 0.31 µM | 13.5 µM | 8.84 µM | 1.67 µM |  |  | COc1ccc2c(=O)c3cc(CN4CCN(Cc5ccccc5)CC4)ccc3oc2c1.Cl.Cl |  |  |  |  |  |  |  |  |  |
| 0.65 µM | 10.5 µM | 19.5 µM | 13.3 µM | inactive |  | CN1CCN(Cc2cccc3c(=O)c4ccc(Cl)cc4oc23)CC1.Cl.Cl.Cl |  |  |  |  |  |  |  |  |  |
| 3.66 µM | 0.426 µM | 5.94 µM | 0.117 µM |  | > 10 µM | COc1ccccc1N1CCN(Cc2ccc3oc4ccccc4c(=O)c3c2)CC1.Cl |  |  |  |  |  |  |  |  |  |
| 0.38 µM | 1.14 µM | 13.6 µM | 0.429 µM |  | > 30 µM | COc1ccc2c(=O)c3cc(CN4CCN(c5ccccc5OC)CC4)ccc3oc2c1.Cl |  |  |  |  |  |  |  |  |  |
